According to the M2OR odorant receptor database:

target: T1, Or1m1 (Mus musculus) (UniProt Q8VFM9); details: stereoisomer not certain
T1 sequence (whole entry): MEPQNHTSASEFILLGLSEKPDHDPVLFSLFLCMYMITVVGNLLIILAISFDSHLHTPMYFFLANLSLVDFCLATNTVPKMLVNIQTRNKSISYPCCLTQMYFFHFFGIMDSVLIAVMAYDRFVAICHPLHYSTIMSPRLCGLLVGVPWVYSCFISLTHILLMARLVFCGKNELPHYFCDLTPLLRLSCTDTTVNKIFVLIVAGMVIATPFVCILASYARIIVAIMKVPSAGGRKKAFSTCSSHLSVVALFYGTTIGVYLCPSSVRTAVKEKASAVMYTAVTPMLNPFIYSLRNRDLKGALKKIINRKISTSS
In short: (§1)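 Transient luciferase assays in mammalian cell lines were common, though methods varied by source. The values come from published papers and their supplementary material, with extra details from the original authors when needed. Responsive refers to a measured signal the original authors judged statistically different from baseline, and non-responsive (inactive) to the remainder.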

Structure (SMILES)	odorant receptor agonist call;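 note: active if original authors judged signal statistically different from baseline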
CCc1ncc(C)nc1CC	inactive
COc1cnccn1	inactive
CCC(C)c1nccnc1OC (configuration not stated)	inactive
CCc1nccnc1CC	inactive
COc1nccnc1C(C)C	inactive

target: T2, Or2c1 (Mus musculus) (UniProt P23275); details: stereoisomer not certain
T2 sequence (whole entry): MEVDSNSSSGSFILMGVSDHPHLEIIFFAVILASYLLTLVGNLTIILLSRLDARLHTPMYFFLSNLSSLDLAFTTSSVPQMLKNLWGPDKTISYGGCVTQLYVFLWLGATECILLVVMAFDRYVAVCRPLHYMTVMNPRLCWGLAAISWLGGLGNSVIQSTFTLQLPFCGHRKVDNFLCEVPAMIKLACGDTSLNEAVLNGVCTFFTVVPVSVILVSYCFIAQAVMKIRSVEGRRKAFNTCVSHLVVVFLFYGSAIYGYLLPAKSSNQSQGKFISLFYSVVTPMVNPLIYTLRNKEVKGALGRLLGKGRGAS
In short: as §1

Structure (SMILES)	odorant receptor agonist call;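 note: active if original authors judged signal statistically different from baseline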
CCC(C(=O)O)c1ccccc1 (configuration not stated)	inactive
CCCCCCC(=O)[O-].[H+]	inactive
CCCCCO	inactive
O=c1ccc2ccccc2o1	inactive
CCCCOC(=O)C(C)OC(=O)CCC (configuration not stated)	inactive

target: T3, Or5an6 (Mus musculus) (UniProt Q8VFV4); details: stereoisomer not certain
T3 sequence (whole entry): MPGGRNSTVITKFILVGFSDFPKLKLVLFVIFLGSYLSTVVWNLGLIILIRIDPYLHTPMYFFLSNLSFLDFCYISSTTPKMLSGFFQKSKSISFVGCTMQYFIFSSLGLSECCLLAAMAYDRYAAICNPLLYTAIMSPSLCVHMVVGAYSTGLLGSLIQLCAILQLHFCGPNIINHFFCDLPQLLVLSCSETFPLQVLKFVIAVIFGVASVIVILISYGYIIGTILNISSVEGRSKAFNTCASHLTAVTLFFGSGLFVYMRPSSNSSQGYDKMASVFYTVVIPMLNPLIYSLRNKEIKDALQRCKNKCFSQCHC
In short: as §1

Structure (SMILES)	odorant receptor agonist call;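 note: active if original authors judged signal statistically different from baseline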
CCCCCCCC(=O)CCCCCCC	active
O=C1CCCCCCC=CCCCCCCC1	active
O=C1C=CCCCCCCCCCCCCO1	active
O=C1CCCCCC=CCCCCCCCCO1	active
CC1CCCCCCCCCCCC(=O)C1 (configuration not stated)	active
CCC(=O)OCC(C)(C)OC(C)C1CCCC(C)(C)C1 (configuration not stated)	active
CC1CC=CCCCCCCCCC(=O)C1 (configuration not stated)	active
O=C1CCCC=CCCCCCCCCCC1	active
CC1C(C)(C)C2=C(C(=O)CCC2)C1(C)C (configuration not stated)	inactive
O=C1CCCCCCCCCCCCCC1	active
CCCCCCCCCCCCCC(C)=O	active
O=C1CCCCCCCCC1	active
O=C1CCCCCCCCCC1	inactive

target: T4, Or5ar1 (Mus musculus) (UniProt Q8VGS3); details: stereoisomer not certain
T4 sequence (whole entry): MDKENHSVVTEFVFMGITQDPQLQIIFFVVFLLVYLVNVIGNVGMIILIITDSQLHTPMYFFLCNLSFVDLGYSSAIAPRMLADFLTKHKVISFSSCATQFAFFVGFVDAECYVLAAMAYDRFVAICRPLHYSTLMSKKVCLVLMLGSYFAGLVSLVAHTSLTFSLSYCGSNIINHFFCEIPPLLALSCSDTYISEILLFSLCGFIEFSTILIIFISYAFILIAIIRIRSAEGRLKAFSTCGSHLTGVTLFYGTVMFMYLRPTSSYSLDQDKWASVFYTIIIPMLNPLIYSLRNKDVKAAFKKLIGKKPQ
In short: as §1

Structure (SMILES)	odorant receptor agonist call;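 note: active if original authors judged signal statistically different from baseline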
CCc1ncc(C)nc1CC	inactive
CCC(C(=O)O)c1ccccc1 (configuration not stated)	inactive
COc1cnccn1	inactive
CCC(C)c1nccnc1OC (configuration not stated)	inactive
CCc1nccnc1CC	inactive
CCCCCCC(=O)[O-].[H+]	inactive
CCCCCO	inactive
O=c1ccc2ccccc2o1	inactive
CCCCOC(=O)C(C)OC(=O)CCC (configuration not stated)	inactive
COc1nccnc1C(C)C	inactive

target: T5, Or5k16 (Mus musculus) (UniProt Q7TS48); details: stereoisomer not certain
T5 sequence (whole entry): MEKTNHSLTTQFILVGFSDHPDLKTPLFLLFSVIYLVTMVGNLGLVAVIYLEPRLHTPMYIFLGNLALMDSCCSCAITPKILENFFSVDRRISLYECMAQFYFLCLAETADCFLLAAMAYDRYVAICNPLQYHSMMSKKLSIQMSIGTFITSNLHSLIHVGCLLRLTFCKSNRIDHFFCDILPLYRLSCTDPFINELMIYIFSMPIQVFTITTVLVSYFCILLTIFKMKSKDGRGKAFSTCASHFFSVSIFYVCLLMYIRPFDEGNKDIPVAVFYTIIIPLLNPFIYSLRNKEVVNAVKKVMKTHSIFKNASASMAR
In short: as §1

Structure (SMILES)	odorant receptor agonist call;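 note: active if original authors judged signal statistically different from baseline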
CCc1ncc(C)nc1CC	inactive
CC1CCc2nccnc21 (configuration not stated)	inactive
CCc1nccnc1OC	inactive
COc1cnccn1	inactive
CCC(C)c1nccnc1OC (configuration not stated)	inactive
Cc1cnc(C)cn1	inactive
Cc1cnccn1	inactive
CCc1nccnc1CC	inactive
C=Cc1cnccn1	inactive
Cc1nccnc1C	inactive
Cc1cncc(C)n1	inactive
CCc1cnc(C)c(C)n1	active
CC(=O)c1nccnc1C	inactive
COc1nccnc1CC(C)C	inactive
CCc1nccnc1C(C)=O	inactive
COC1=C(C)OC(C)C1=O (configuration not stated)	inactive
CC(=O)c1cnccn1	inactive
CCc1nccnc1C	inactive
COc1nccnc1C(C)C	inactive
